Assay results from ChEMBL document CHEMBL4376812 (J Med Chem, 2019).
≈ marks a conversion by molar mass, not a printed value.

Experiments:
Mus musculus [1] = assay: Antiinflammatory activity in CD40-induced colitis model of SCID mouse assessed as inhibition of IL-2 driven body weight loss at 50 mg/kg, po administered twice daily relative to control; type: functional; details: in the assay text read “IL-12 driven” for “IL-2 driven”
Outline: (§1)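 Colitis induced by anti-CD40 in SCID mice. Compound was given orally at 50 mg/kg twice daily. Read-outs were peak weight loss (IL-12 driven) and histological scores.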

[2] = Time during which drug concentration exceed invitro IC50 for TYK2 in mouse whole blood assessed as decrease in IFNalpha-induced STAT1 phosphorylation in C57BL/6 mouse at 30 mg/kg, po via gavage bid for 9 days with first dose given prior to first IL23 challenge and twice a day thereafter; type: ADME, organism-based; details: in vivo, 216 h
Outline: (§2)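 Drug levels were measured in the animals of the IL-23 acanthosis study, dosed orally twice daily. The duration was the time, in hours, that levels stayed at or above the in vitro mouse whole blood IC50 for IFNα-induced pSTAT1.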

Mus musculus [3] = assay: Antiinflammatory activity in CD40-induced colitis model of SCID mouse assessed as inhibition of histological scores in intestine at 50 mg/kg, po administered twice daily relative to control; type: functional; outline: as §1
[4] = Half life in C57BL/6 mouse at 1 mg/kg, iv; type: ADME, organism-based; details: in vivo
Outline: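 Mouse iv PK: 1 mg/kg in 80% PEG 400/20% water. Terminal half-life reported in hours.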

Cytochrome P450 1A2 = molecular target: T1, Cytochrome P450 1A2 (Homo sapiens, UniProt P05177); assay: Inhibition of CYP1A2 (unknown origin); type: ADME
T1 sequence (P05177 whole entry): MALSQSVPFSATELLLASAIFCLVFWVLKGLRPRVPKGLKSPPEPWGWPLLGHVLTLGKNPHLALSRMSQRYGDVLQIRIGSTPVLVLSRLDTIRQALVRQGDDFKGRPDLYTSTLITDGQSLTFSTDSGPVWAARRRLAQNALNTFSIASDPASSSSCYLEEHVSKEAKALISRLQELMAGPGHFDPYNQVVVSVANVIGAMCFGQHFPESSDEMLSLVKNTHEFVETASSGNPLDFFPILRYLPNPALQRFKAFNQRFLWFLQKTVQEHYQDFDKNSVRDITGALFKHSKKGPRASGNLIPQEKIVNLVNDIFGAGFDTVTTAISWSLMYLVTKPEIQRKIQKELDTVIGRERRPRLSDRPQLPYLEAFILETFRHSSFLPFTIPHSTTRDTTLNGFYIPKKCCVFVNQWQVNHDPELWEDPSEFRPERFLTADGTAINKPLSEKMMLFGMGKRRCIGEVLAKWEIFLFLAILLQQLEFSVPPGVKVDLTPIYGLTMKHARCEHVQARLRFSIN
Outline: (§3)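 Inhibition of CYP1A2, 2C9, 2C19, 2D6 and 3A4, read out as IC50. The highest concentration tested was 40 μM.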

[5] = Oral bioavailability in cynomolgus monkey at 10 mg/kg; type: ADME, organism-based, Macaca fascicularis; details: in vivo
Outline: (§4)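 Oral PK: single dose of 10 mg/kg as a solution in ethanol/TPGS/PEG 300 (5:5:90) given to mouse, dog and monkey. Cmax (μM), AUC (μM × h) and bioavailability F (%) were derived, with F taken against the iv arm.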

[6] = Metabolic stability in rabbit liver microsomes assessed as half life; type: ADME, Oryctolagus cuniculus, Microsome
Outline: (§5)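 Liver microsomes from human, rat, mouse, dog, cynomolgus monkey and rabbit were incubated with compound. Stability is reported as half-life (T1/2, min). Values are means of at least three separate experiments.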

Cytochrome P450 2C19 = Cytochrome P450 2C19 (Homo sapiens, UniProt P33261); assay: Inhibition of CYP2C19 (unknown origin); type: ADME; outline: as §3
[7] = Metabolic stability in mouse liver microsomes assessed as half life; type: ADME, Microsome; outline: as §5
[8] = AUC in C57BL/6 mouse at 10 mg/kg, po; type: ADME, organism-based; details: in vivo; outline: as §4
[9] = Cmax in C57BL/6 mouse at 10 mg/kg, po; type: ADME, organism-based; design: dose 10 mg/kg, route oral; details: in vivo; outline: as §4
[10] = MRT in dog at 2 mg/kg, iv; type: ADME, organism-based, Canis lupus familiaris; details: in vivo
Outline: (§6)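 Dog and monkey iv PK: 2 mg/kg given by iv administration. Clearance (mL min⁻¹ kg⁻¹), Vss, T1/2 (h) and MRT (h) were derived.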

[11] = Volume of distribution at steady state in cynomolgus monkey at 2 mg/kg, iv; type: ADME, organism-based, Macaca fascicularis; details: in vivo, read-out: Vdss
Outline: (§7)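 Single intravenous dose in 80% PEG 400/20% water. V_ss was taken from the iv plasma PK profile.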

Cytochrome P450 3A4 = Cytochrome P450 3A4 (Homo sapiens, UniProt P08684); assay: Inhibition of CYP3A4 (unknown origin); type: ADME; outline: as §3
[12] = Clearance in C57BL/6 mouse at 1 mg/kg, iv; type: ADME, organism-based; details: in vivo
Outline: (§8)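 Mouse iv PK: 1 mg/kg given in 80% PEG 400/20% water. Clearance (mL min⁻¹ kg⁻¹) and MRT (h) were derived.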

[13] = Oral bioavailability in C57BL/6 mouse at 10 mg/kg; type: ADME, organism-based; details: in vivo; outline: as §4
[14] = AUC in cynomolgus monkey at 10 mg/kg, po; type: ADME, organism-based, Macaca fascicularis; details: in vivo; outline: as §4
[15] = Metabolic stability in human liver microsomes assessed as half life; type: ADME, Microsome; outline: as §5
[16] = Oral bioavailability in dog at 10 mg/kg; type: ADME, organism-based, Canis lupus familiaris; details: in vivo; outline: as §4
[17] = Protein binding in mouse assessed as unbound fraction; type: ADME
[18] = Aqueous solubility of crystalline free base form of compound at pH 7.4; type: physicochemical; details: aqueous medium
Outline: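 Aqueous solubility of the crystalline free base, measured at pH 7.4 and reported in μg/mL.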

[19] = Clearance in dog at 2 mg/kg, iv; type: ADME, organism-based, Canis lupus familiaris; details: in vivo; outline: as §6
[20] = Metabolic stability in mouse liver microsomes assessed as compound remaining incubated for 10 mins; type: ADME, Microsome; details: read-out: Stability
Outline: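 Mouse liver microsomal stability, reported as percent of parent remaining after a 10 min incubation. Values are means of at least three experiments unless otherwise noted.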

[21] = AUC in dog at 10 mg/kg, po; type: ADME, organism-based, Canis lupus familiaris; details: in vivo; outline: as §4
[22] = MRT in C57BL/6 mouse at 1 mg/kg, iv; type: ADME, organism-based; details: in vivo; outline: as §8
[23] = Time during which drug concentration exceed invitro IC50 for TYK2 in mouse whole blood assessed as decrease in IFNalpha-induced STAT1 phosphorylation in C57BL/6 mouse at 7.5 mg/kg, po via gavage bid for 9 days with first dose given prior to first IL23 challenge and twice a day thereafter; type: ADME, organism-based; details: in vivo, 216 h; outline: as §2
[24] = Metabolic stability in dog liver microsomes assessed as half life; type: ADME, Canis lupus familiaris, Microsome; outline: as §5
[25] = Half life in cynomolgus monkey at 2 mg/kg, iv; type: ADME, organism-based, Macaca fascicularis; details: in vivo; outline: as §6
[26] = Volume of distribution at steady state in C57BL/6 mouse at 1 mg/kg, iv; type: ADME, organism-based; details: in vivo, read-out: Vdss; outline: as §7
[27] = Cmax in cynomolgus monkey at 10 mg/kg, po; type: ADME, organism-based, Macaca fascicularis; design: dose 10 mg/kg, route oral; details: in vivo; outline: as §4
hERG (KCNH2) = hERG (KCNH2) (Homo sapiens, UniProt Q12809); assay: Inhibition of human ERG at 10 uM by patch-clamp assay relative to control
Outline: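 hERG potassium channel patch clamp assay, read as percent inhibition at 10 μM (n = 7).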

[28] = Drug metabolism in C57BL/6 mouse assessed as N-dealkylation of compound by measuring primary amide metabolite formation in mouse plasma by deuterium kinetic isotope effect; type: ADME
Outline: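 Circulating primary amide metabolite, formed by N-dealkylation of the deuteromethyl amide, was measured in the mouse, dog and monkey PK studies (10 mg/kg po; iv arms). The lower limit of detection was about 2 nM.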

Chain of Cytochrome P450 2C19 (P33261 whole entry): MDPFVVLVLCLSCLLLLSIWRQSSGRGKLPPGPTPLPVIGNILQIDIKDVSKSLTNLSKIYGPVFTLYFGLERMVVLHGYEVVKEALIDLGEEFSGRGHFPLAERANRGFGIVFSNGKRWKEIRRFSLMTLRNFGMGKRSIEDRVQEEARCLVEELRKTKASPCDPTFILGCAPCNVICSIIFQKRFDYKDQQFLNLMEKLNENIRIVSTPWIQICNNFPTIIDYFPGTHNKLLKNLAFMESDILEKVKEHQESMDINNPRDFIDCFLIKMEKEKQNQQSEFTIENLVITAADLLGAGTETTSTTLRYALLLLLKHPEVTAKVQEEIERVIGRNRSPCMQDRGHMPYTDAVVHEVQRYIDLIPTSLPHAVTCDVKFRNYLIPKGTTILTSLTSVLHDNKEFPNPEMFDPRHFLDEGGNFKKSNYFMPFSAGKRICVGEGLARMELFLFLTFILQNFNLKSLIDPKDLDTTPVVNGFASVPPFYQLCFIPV
Chain of hERG (KCNH2) (Q12809 whole entry): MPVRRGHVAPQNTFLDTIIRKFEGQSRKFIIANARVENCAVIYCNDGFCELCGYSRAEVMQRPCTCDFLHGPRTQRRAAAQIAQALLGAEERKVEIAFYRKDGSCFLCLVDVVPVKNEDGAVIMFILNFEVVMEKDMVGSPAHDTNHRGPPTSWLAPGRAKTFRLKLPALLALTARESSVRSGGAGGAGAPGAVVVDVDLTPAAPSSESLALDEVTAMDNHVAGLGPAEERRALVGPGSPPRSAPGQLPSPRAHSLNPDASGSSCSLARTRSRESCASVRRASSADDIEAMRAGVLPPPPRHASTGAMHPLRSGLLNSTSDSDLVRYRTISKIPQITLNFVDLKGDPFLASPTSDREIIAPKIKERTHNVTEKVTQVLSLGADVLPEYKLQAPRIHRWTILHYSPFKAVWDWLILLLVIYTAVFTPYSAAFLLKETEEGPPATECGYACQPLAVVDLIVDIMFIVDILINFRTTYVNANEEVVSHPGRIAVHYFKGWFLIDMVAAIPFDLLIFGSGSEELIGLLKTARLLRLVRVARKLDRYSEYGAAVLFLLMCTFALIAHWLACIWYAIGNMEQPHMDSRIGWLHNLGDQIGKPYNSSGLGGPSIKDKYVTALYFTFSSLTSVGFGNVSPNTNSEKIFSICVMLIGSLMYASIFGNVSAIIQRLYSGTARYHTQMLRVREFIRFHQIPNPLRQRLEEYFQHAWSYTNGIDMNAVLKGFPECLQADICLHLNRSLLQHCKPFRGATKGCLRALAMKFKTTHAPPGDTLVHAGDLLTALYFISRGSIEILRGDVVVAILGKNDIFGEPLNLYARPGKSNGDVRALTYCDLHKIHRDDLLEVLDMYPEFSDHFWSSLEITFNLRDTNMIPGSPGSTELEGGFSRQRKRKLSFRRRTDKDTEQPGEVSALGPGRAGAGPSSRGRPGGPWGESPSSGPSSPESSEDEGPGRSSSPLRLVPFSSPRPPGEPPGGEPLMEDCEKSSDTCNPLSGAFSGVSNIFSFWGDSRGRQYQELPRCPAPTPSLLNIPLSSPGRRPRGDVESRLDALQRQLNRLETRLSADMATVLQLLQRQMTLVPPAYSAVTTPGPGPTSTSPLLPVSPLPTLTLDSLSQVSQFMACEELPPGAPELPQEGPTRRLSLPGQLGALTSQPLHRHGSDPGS
Chain of Cytochrome P450 3A4 (P08684 whole entry): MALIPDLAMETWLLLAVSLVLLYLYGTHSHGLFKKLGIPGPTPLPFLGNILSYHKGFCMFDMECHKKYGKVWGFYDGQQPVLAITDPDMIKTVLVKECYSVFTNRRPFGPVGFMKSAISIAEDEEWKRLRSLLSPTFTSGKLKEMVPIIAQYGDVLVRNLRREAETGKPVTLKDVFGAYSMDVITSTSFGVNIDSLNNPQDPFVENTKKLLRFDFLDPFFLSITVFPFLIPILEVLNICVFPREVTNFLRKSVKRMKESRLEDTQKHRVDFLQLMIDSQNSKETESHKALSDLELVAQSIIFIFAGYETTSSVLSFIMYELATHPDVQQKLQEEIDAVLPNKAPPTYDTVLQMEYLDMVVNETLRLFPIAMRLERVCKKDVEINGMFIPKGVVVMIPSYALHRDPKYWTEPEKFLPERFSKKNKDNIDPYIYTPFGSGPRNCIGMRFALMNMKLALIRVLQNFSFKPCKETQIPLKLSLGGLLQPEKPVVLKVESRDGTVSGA

T>IC50 [2]: 24 h
half-life [4]: 4.2 h
IC50 (Cytochrome P450 1A2): > 40 µM
bioavailability [5]: 87%
half-life [6]: > 2 h
IC50 (Cytochrome P450 2C19): > 40 µM
half-life [7]: > 2 h
AUC [8]: 36.4 µM·h
Cmax [9]: 7.5 µM
MRT [10]: 5.5 h
Vd [11]: 2 L/kg
IC50 (Cytochrome P450 3A4): > 40 µM
clearance [12]: 13.2 mL/min/kg
bioavailability [13]: 122%
AUC [14]: 75.7 µM·h
half-life [15]: > 2 h
bioavailability [16]: 128%
fraction unbound [17]: 0.15
solubility [18]: 5.2 µg/mL (≈ 12.2 µM)
clearance [19]: 6.8 mL/min/kg
remaining at 10 min [20]: 89%
AUC [21]: 73.6 µM·h
MRT [22]: 3.6 h
T>IC50 [23]: 19 h
half-life [24]: > 2 h
half-life [25]: 5.3 h
Vd [26]: 2.9 L/kg
Cmax [27]: 5.9 µM
Drug metabolism [28]: < 2 nM
SMILES: [2H]C([2H])([2H])NC(=O)c1nnc(NC(=O)C2CC2)cc1Nc1cccc(-c2ncn(C)n2)c1OC [DEUCRAVACITINIB]
inhibition in vivo at 50 mg/kg (Mus musculus [1]): 99%
inhibition in vivo at 50 mg/kg (Mus musculus [3]): 70%
inhibition at 10 µM (hERG (KCNH2)): 26%
